# Screening data deposited in PubChem by PCMD.
# Yeast eIF2B – eIF2B (yeast) activity modulation. S. cerevisiae eIF2B-epsilon R284H, GCN4-lacZ luminescence. AID 688. 0.91% of 27,000 active. inhibition, % at 25 µM (by protocol);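 active = mutant luminescence inhibited past about 50% while wild type luminescence and mutant growth stay under set limits, limit read from the data; inconclusive = mutant versus wild type luminescence inhibition gap past a set limit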
#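 Times: 16 h growth with compound at 30 °C, 90 min Beta-Glo step; Assay system: yeast eIF2B-epsilon R284H mutant carrying GCN4–beta-galactosidase fusion; Measure: % inhibition of reporter signal and growth versus controls; Dosing: one concentration, 25 µM, 0.25% DMSO; Buffer or medium: YPD yeast growth medium; Measured by: Beta-Glo luminescence plus absorbance at 595 nm.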
# Yeast growth tox – Compounds toxic to wild-type S. cerevisiae growth; A595 turbidity, 16 h; growth inhibition, % at 25 µM (by protocol); 0.3% of 30,000 active; AID 685;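 active = mutant and wild-type yeast strains alike exhibit over 30% growth inhibition; inconclusive = a strain exceeds 50% while the second remains under 30%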;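 note: 0% = untreated cell controls and 100% = YPD media blanks without cells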
#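 System: S. cerevisiae wild-type or eIF2Bepsilon-R284H mutant strain; times: 16 h growth with compound, 30 °C; signal: absorbance at 595 nm (turbidity); measure: growth inhibition (%) versus cell controls and blanks; compound: 25 µM single dose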
# An asterisk follows results filed as active; ? = inconclusive; / = no result shown. Rows were chosen to be rich in hits. Some 1% of all compounds tested hit in one or more screens of this group.
SMILES,Yeast eIF2B,Yeast growth tox
CCCN(CC1CC1)C(=O)COC(=O)c1[nH]c(C)c(C(=O)OCC)c1C,/,7
CC(C)c1ccc(N(CC(=O)NCCSC(C)(C)C)S(C)(=O)=O)cc1,16,14
COC(=O)c1cc2c(=O)n3ccccc3nc2n(C)c1=N,0,32*
Cc1cccc(OCc2nnc(NC(=O)c3cccs3)s2)c1,-26,6
CC(OC(=O)c1cc(=O)[nH]c2ccccc12)c1ccccc1 (centres undefined),-37,25
COc1ccccc1NC(=O)CN(c1ccc(C)cc1)S(=O)(=O)c1c(C)n[nH]c1C,19,21
C#CCOC(=O)C(NC(=O)c1ccccc1)=C1CCCCC1,22,6
C=CCOC(=O)C1=C(C)Nc2nc3ccccc3n2C1c1ccncc1 (centres undefined),63*,-18
O=C(Nc1cc(Cl)ccc1O)C1CCCO1 (centres undefined),17,/
O=c1/c(=C/c2ccc(O)cc2)sc2n1CCCN=2,79*,16
COc1ccc(NC(=O)CSc2nnc(Cc3cccn3C)n2-c2ccc(C)cc2)cc1OC,12,-1
Cc1ccc(SCc2cc(=O)[nH]c(N3CCN(Cc4ccc5c(c4)OCO5)CC3)n2)cc1,60*,-17
Nc1ccc2nc(-c3ccccc3)sc2c1,72*,20
CCCC1COC(Cn2cncn2)(c2ccc(C)cc2)O1 (centres undefined),92,93*
CN(CCC(=O)Nc1ccc(Br)cc1)Cc1ccccc1,/,3
COCC(C)n1c(C)cc(C(=O)COC(=O)c2nc3nc(C)cc(C)n3n2)c1C (centres undefined),-14,15
CCOC(=O)c1ccc(Nc2nc(C)cc(=O)[nH]2)cc1,18,15
CCOC(=O)CSc1nc2sc3c(c2c(=O)[nH]1)CCCC3,50*,-44
C=CCSc1nnc2c(n1)OC(c1cccnc1)N(C(C)=O)c1ccccc1-2 (centres undefined),55*,-9
Cc1ccc(-c2cn(S(=O)(=O)c3cccc4nsnc34)nc2N)cc1,58*,-1
CCC(=O)Nc1ccc(NC(=O)c2cc3ccccc3o2)cc1,19,18
COc1ccccc1CNC(=O)CN(c1ccc(C)cc1)S(=O)(=O)c1c(C)nn(C)c1C,51*,7
CCOC(=O)/C=c1\sc2n(c1=O)CCN=2,38,-14
O=C(c1cc(C2CC2)nc2ccc(Br)cc12)N1N=C(C(F)F)CC1(O)C(F)F (centres undefined),-49,-9
Cc1cc(NC(=O)c2cc(-c3cccs3)on2)no1,0,31*
SMILES,Yeast eIF2B,Yeast growth tox
COc1ccccc1-c1nnc2sc(COc3ccc(Cl)cc3)nn12,63*,2
CC1(C)CC2CC(C)(CN2C(=O)COC(=O)c2ccc(Cl)c(N)c2)C1 (centres undefined),/,-1
O=C(CNC1CCCCC1)N1CCc2ccccc2C1,/,3
O=C(O)c1c[nH]c2ccc(S(=O)(=O)N3CCN(c4ccc(F)cc4)CC3)cc2c1=O,10,18
COc1ccc(NC(=O)C2CC(=O)OC23CCOC(C)(C)C3)cc1 (centres undefined),21,6
Nc1ccc2c(c1)C(=O)C(=O)c1ccccc1-2,/,38*
CC1=C(C(=O)OCC(C)C)C(c2ccc(F)cc2)NC(=O)N1 (centres undefined),6,-10
Cc1ccc(CNC(=O)CSc2c3c(nc4cc(Cl)ccc24)CCCC3)o1,/,19
O=C(Nc1nc(-c2ccc(S(=O)(=O)N3CCCCCC3)cc2)cs1)c1cccs1,60*,-5
Cc1ccc(C)c(N(C)S(=O)(=O)c2cccc3nsnc23)c1,3,0
CN(C)CCN1C(=O)C(O)=C(C(=O)c2ccco2)C1c1ccccc1F (centres undefined),63*,-2
O=C(NCc1ccncc1)c1ccc(Cl)c(S(=O)(=O)N2CCOCC2)c1,19,/
Cc1occc1-c1nnc(SCC(=O)Nc2ccccc2)n1C(C)c1ccccc1 (centres undefined),9,5
O=C(COc1cccc2ccccc12)Nc1nc2ccccc2[nH]1,/,30*
CC(=O)/C=C(\C)Nc1ccc(-c2cnc(-c3ccccc3)o2)cc1,70*,-21
COc1ccccc1-n1nc(C(=O)Nc2ccc3c(c2)OCO3)c2ccccc2c1=O,50*,-13
Clc1cccc2sc(-c3nnc(-c4ccccc4)o3)c(Cl)c12,-14,9
O=C(CCn1c(=O)c2ccccc2n(CC(=O)NC2CCCC2)c1=O)NCc1ccco1,/,-7
CC(C)(C)N1CC2([N+](=O)[O-])CN(C(C)(C)C)CC([N+](=O)[O-])(C1)C2,36,-11
O=c1c(-c2ccnn2-c2cccc(Cl)c2)cnc2n1CCS2,-22,-1
Cc1ccc(-c2nc(=S)c3c(n2CCN2CCOCC2)CC(C)(C)OC3)cc1,/,-12
CC(C)OP(=O)(c1ccc(N(C)C)cc1)C(O)c1ccccc1 (centres undefined),/,16
CC(C)(C)c1ccc(-c2nnc(SCCN3C(=O)c4ccccc4C3=O)o2)cc1,15,23
Cc1ccccc1-c1cc(-c2ccccc2O)n[nH]1,20,18
COc1cc2c(cc1OC)C(C(=O)N1CCN(c3ccccc3)CC1)C(c1cccs1)N(C)C2=O (centres undefined),22,5
SMILES,Yeast eIF2B,Yeast growth tox
COc1ccccc1CC(=O)N1CCN(c2cccc(C(F)(F)F)c2)CC1,50*,-14
Cc1ccc(S(=O)(=O)c2c(COC(=O)c3ccc(Cl)cc3)c(-c3ccccc3)nn2C)cc1,20,23
CCCn1c(=O)[nH]c(=O)c2c1nc(-c1ccccc1)n2CCN1CCOCC1,/,18
CCCCNC(=O)OC1CCS(=O)(=O)C1 (centres undefined),55*,-15
O=C(Nc1ccc2c(c1)CCC2)C1CCCO1 (centres undefined),21,5
CC(C)c1ccc2c(c1)C1(NN=C(c3ccccc3)S1)C(=O)N2 (centres undefined),-2,7
CCCC(CCC)C(=O)Nc1cccc(C(=O)O)c1,20,19
CCc1ccc(C(=O)/C=C/c2ccc([N+](=O)[O-])o2)cc1,/,66*
c1ccc(-n2nc3c(ccc4cnnc43)[nH]2)cc1,-2,-16
NC(=S)N/N=C/c1ccc(-c2ccc(Cl)c(Cl)c2)o1,44,30*
CCCn1c(SCC(=O)Nc2nc3c(s2)CCCC3)nc2c1c(=O)n(C)c(=O)n2C,55*,-35
O=C(CCC1=NS(=O)(=O)c2ccccc2N1)NC1CCCCCCC1,22,-6
CCc1c(C)c(C#N)c2nc3ccccc3n2c1NCc1ccco1,/,22
Nc1nnc(SC2CC(=O)N(c3ccccc3)C2=O)s1 (centres undefined),4,62*
COc1ccc(-c2cc3nc(C)cc(N)n3n2)cc1,82*,-14
CC(C)NC(=O)c1cc(-c2cccs2)on1,24,18
Cc1nn(Cc2ccccc2)c(=O)n1N(C)c1ncc(C(F)(F)F)cc1Cl,18,27
CC(C)(C)C(=O)Cn1c(=N)n(Cc2ccccc2Cl)c2ccccc21,/,3
CCCSc1ncc(Cl)c(C(=O)Nc2ccc(S(=O)(=O)N3CC(C)OC(C)C3)cc2)n1 (centres undefined),/,27
O=C1c2ccccc2S(=O)(=O)N1CC1CC(c2ccccc2)=NO1 (centres undefined),-7,42*
COCCOC(=O)CC1=NC(=O)CS1,1,21
